Assay results published in ChEMBL document CHEMBL2311266, “Isolation and identification of β-hematin inhibitors from Flacourtia indica as promising antiplasmodial agents” (Eur J Med Chem, 2013).

Tested on: not listed separately
Assay: Cytotoxicity against african green monkey Vero cells after 72 hrs by MTT assay
Assay type: cell-based
Settings: chlorocebus sabaeus
Outline: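 Vero cells (1 × 10⁴) exposed to serial dilutions of test agents for 72 h; viability read by MTT. Three replicates; CC50 from non-linear regression of dose-response curves.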
Work on `O=c1cc2c3c(cc4c(c3o1)C[C@H](O)[C@@H](c1ccc(O)c(O)c1)O4)Oc1cc(O)c(O)cc1-2` [MURURIN A] yielded a CC50 at 72 h of 58.5 µM. Molecule `O=C1C[C@@H](c2ccc(O)c(O)c2)c2c(O)cc3c(c2O1)C[C@H](O)[C@@H](c1ccc(O)c(O)c1)O3` has a CC50 at 72 h of 200 µM. With `CCN(CC)CCCC(C)Nc1ccnc2cc(Cl)ccc12` (stereo not given) [CHLOROQUINE] the CC50 at 72 h was 126 µM. Molecule `O=C(OC[C@H]1O[C@@H](Oc2ccc(O)cc2COC(=O)[C@@]2(O)[C@H](O)C=CC(=O)[C@@H]2O)[C@H](O)[C@@H](O)[C@@H]1O)c1ccccc1` has a CC50 at 72 h of 118 µM. Work on `O=C(O[C@H]1[C@H](Oc2ccc(O)cc2COC(=O)[C@@]2(O)[C@H](O)C=CC(=O)[C@@H]2O)O[C@H](CO)[C@@H](O)[C@@H]1O)c1ccccc1` yielded a CC50 at 72 h of 77.3 µM. For `COc1cc(-c2cc(=O)c3c(O)cc(O[C@@H]4O[C@H](CO)[C@@H](O)[C@H](O)[C@H]4O)cc3o2)ccc1O`, the CC50 at 72 h was 200 µM. For `O=C(OC[C@H]1O[C@@H](Oc2ccc(O)cc2CO)[C@H](O)[C@@H](O)[C@@H]1O)c1ccccc1` [POLIOTHYRSOSIDE], the CC50 at 72 h was 136 µM.

Tested on: not listed separately
Assay: Selectivity index, ratio of CC50 for african green monkey Vero cells to IC50 for Plasmodium falciparum 3D7
Assay type: functional
Settings: not given
Outline: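 SI = CC50 (Vero, MTT, 72 h) / IC50 against P. falciparum 3D7. […] Read-out SYBR Green I fluorescence (ex 485, em 530 nm), logistic regression, triplicate.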
In the case of `O=c1cc2c3c(cc4c(c3o1)C[C@H](O)[C@@H](c1ccc(O)c(O)c1)O4)Oc1cc(O)c(O)cc1-2` [MURURIN A], the “Ratio CC50/IC50” value is reported as 48.7. In the case of `O=C1C[C@@H](c2ccc(O)c(O)c2)c2c(O)cc3c(c2O1)C[C@H](O)[C@@H](c1ccc(O)c(O)c1)O3`, the “Ratio CC50/IC50” value is reported as 181.8. For `O=C(OC[C@H]1O[C@@H](Oc2ccc(O)cc2COC(=O)[C@@]2(O)[C@H](O)C=CC(=O)[C@@H]2O)[C@H](O)[C@@H](O)[C@@H]1O)c1ccccc1`, the “Ratio CC50/IC50” value was 32.9. With `O=C(O[C@H]1[C@H](Oc2ccc(O)cc2COC(=O)[C@@]2(O)[C@H](O)C=CC(=O)[C@@H]2O)O[C@H](CO)[C@@H](O)[C@@H]1O)c1ccccc1` the “Ratio CC50/IC50” value was 17.6. In the case of `COc1cc(-c2cc(=O)c3c(O)cc(O[C@@H]4O[C@H](CO)[C@@H](O)[C@H](O)[C@H]4O)cc3o2)ccc1O`, the “Ratio CC50/IC50” value is reported as 45.4. For `O=C(OC[C@H]1O[C@@H](Oc2ccc(O)cc2CO)[C@H](O)[C@@H](O)[C@@H]1O)c1ccccc1` [POLIOTHYRSOSIDE], the “Ratio CC50/IC50” value was 16.8.

Tested on: Plasmodium falciparum
Assay: Antiplasmodial activity against chloroquine-sensitive Plasmodium falciparum 3D7 after 72 hrs by SYBR green assay
Assay type: functional, organism-based
Settings: 3D7, 72 h
Outline: (§1)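 Compounds dissolved in DMSO (5 mg/mL or 10 mM stock), two-fold serial dilutions. Asynchronous culture (>80% rings) at 1.0% cell suspension, 0.8% parasitemia, 72 h at 37 °C under 5% CO₂/air. Lysis buffer with 2× SYBR Green I added, 1 h at 37 °C. Fluorescence read at 485/530 nm. IC50 by logistic regression of dose-response curves, three replicates, chloroquine reference.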
Work on `O=c1cc2c3c(cc4c(c3o1)C[C@H](O)[C@@H](c1ccc(O)c(O)c1)O4)Oc1cc(O)c(O)cc1-2` [MURURIN A] yielded an IC50 of 1.2 µM. `O=C1C[C@@H](c2ccc(O)c(O)c2)c2c(O)cc3c(c2O1)C[C@H](O)[C@@H](c1ccc(O)c(O)c1)O3` showed an IC50 of 1.1 µM. In the case of `O=C(OC[C@H]1O[C@@H](Oc2ccc(O)cc2COC(=O)[C@@]2(O)[C@H](O)C=CC(=O)[C@@H]2O)[C@H](O)[C@@H](O)[C@@H]1O)c1ccccc1`, the IC50 is reported as 3.6 µM. For `O=C(O[C@H]1[C@H](Oc2ccc(O)cc2COC(=O)[C@@]2(O)[C@H](O)C=CC(=O)[C@@H]2O)O[C@H](CO)[C@@H](O)[C@@H]1O)c1ccccc1`, the IC50 was 4.4 µM. `COc1cc(-c2cc(=O)c3c(O)cc(O[C@@H]4O[C@H](CO)[C@@H](O)[C@H](O)[C@H]4O)cc3o2)ccc1O` gave an IC50 of 4.4 µM. With `O=C(OC[C@H]1O[C@@H](Oc2ccc(O)cc2CO)[C@H](O)[C@@H](O)[C@@H]1O)c1ccccc1` [POLIOTHYRSOSIDE] the IC50 was 8.1 µM.

Tested on: Plasmodium falciparum
Assay: Antiplasmodial activity against chloroquine-resistant Plasmodium falciparum K1 after 72 hrs by SYBR green assay
Assay type: functional, organism-based
Settings: K1, 72 h
Outline: as §1
Work on `O=c1cc2c3c(cc4c(c3o1)C[C@H](O)[C@@H](c1ccc(O)c(O)c1)O4)Oc1cc(O)c(O)cc1-2` [MURURIN A] yielded an IC50 of 1.3 µM. With `O=C1C[C@@H](c2ccc(O)c(O)c2)c2c(O)cc3c(c2O1)C[C@H](O)[C@@H](c1ccc(O)c(O)c1)O3` the IC50 was over 5 µM. Molecule `O=C(OC[C@H]1O[C@@H](Oc2ccc(O)cc2COC(=O)[C@@]2(O)[C@H](O)C=CC(=O)[C@@H]2O)[C@H](O)[C@@H](O)[C@@H]1O)c1ccccc1` has an IC50 of over 5 µM. With `O=C(O[C@H]1[C@H](Oc2ccc(O)cc2COC(=O)[C@@]2(O)[C@H](O)C=CC(=O)[C@@H]2O)O[C@H](CO)[C@@H](O)[C@@H]1O)c1ccccc1` the IC50 was over 5 µM. For `COc1cc(-c2cc(=O)c3c(O)cc(O[C@@H]4O[C@H](CO)[C@@H](O)[C@H](O)[C@H]4O)cc3o2)ccc1O`, the IC50 was over 5 µM. Work on `O=C(OC[C@H]1O[C@@H](Oc2ccc(O)cc2CO)[C@H](O)[C@@H](O)[C@@H]1O)c1ccccc1` [POLIOTHYRSOSIDE] yielded an IC50 of over 25 µM.

Tested on: not listed separately
Assay: Inhibition of H2O2-induced hemin degradation at 20 uM incubated for 10 mins prior to H2O2-induction measured after 30 mins by spectrophotometric analysis relative to control
Settings: not given
`O=c1cc2c3c(cc4c(c3o1)C[C@H](O)[C@@H](c1ccc(O)c(O)c1)O4)Oc1cc(O)c(O)cc1-2` [MURURIN A] showed an inhibition of 37.5%. In the case of `O=C1C[C@@H](c2ccc(O)c(O)c2)c2c(O)cc3c(c2O1)C[C@H](O)[C@@H](c1ccc(O)c(O)c1)O3`, the inhibition is reported as 23%. `CCN(CC)CCCC(C)Nc1ccnc2cc(Cl)ccc12` (stereo not given) [CHLOROQUINE] gave an inhibition of 53.5%.

Tested on: Plasmodium yoelii
Assay: Antimalarial activity against Plasmodium yoelii infected in Swiss mouse assessed as inhibition of beta-hematin formation in plasma after 16 hrs by spectrophotometric analysis
Assay type: functional, organism-based
Settings: not given
Outline: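 P. yoelii-infected male Swiss mice (15-20 g; 1×10^5 infected RBCs); blood at 50% parasitemia taken in 2.0% citrate, plasma used. Mix: 100 mM sodium acetate pH 5.1, 50 µL plasma, 100 µM hemin, 1–50 µg compound per 1.0 mL; 37 °C 16 h shaking, triplicate. Pellet washed (Tris-SDS, water), dissolved in NaOH, A400; IC50 by non-linear regression.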
`O=c1cc2c3c(cc4c(c3o1)C[C@H](O)[C@@H](c1ccc(O)c(O)c1)O4)Oc1cc(O)c(O)cc1-2` [MURURIN A] showed an IC50 of 8.3 µM. `O=C1C[C@@H](c2ccc(O)c(O)c2)c2c(O)cc3c(c2O1)C[C@H](O)[C@@H](c1ccc(O)c(O)c1)O3` gave an IC50 of 10.1 µM. For `CCN(CC)CCCC(C)Nc1ccnc2cc(Cl)ccc12` (stereo not given) [CHLOROQUINE], the IC50 was 7.7 µM. `O=C(OC[C@H]1O[C@@H](Oc2ccc(O)cc2COC(=O)[C@@]2(O)[C@H](O)C=CC(=O)[C@@H]2O)[C@H](O)[C@@H](O)[C@@H]1O)c1ccccc1` gave an IC50 of over 50 µM. With `O=C(O[C@H]1[C@H](Oc2ccc(O)cc2COC(=O)[C@@]2(O)[C@H](O)C=CC(=O)[C@@H]2O)O[C@H](CO)[C@@H](O)[C@@H]1O)c1ccccc1` the IC50 was over 50 µM. `COc1cc(-c2cc(=O)c3c(O)cc(O[C@@H]4O[C@H](CO)[C@@H](O)[C@H](O)[C@H]4O)cc3o2)ccc1O` showed an IC50 of over 50 µM. With `O=C(OC[C@H]1O[C@@H](Oc2ccc(O)cc2CO)[C@H](O)[C@@H](O)[C@@H]1O)c1ccccc1` [POLIOTHYRSOSIDE] the IC50 was over 50 µM.
